According to ChEMBL document CHEMBL1151929, “Synthesis and antiviral activity evaluation of acyclic 2'-azanucleosides bearing a phosphonomethoxy function in the side chain” (Bioorg Med Chem, 2009):
The source made the active and inactive calls.

How the values were obtained:
Format in all cases: functional, organism-based
[1] = tested on: Sindbis virus; assay: Antiviral activity against Sindbis virus infected in african green monkey Vero cells assessed as reduction of virus-induced cytopathic effect at 10 to 100 ug/ml
Procedure, shortened: (§1)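 Confluent cell monolayers in 96-well plates inoculated with 100 CCID50 of virus; 1–2 h adsorption, residual virus removed, then incubated with varying compound concentrations. CPE scored visually once complete in untreated infected controls; EC50 = concentration reducing virus-induced cytopathicity by 50%. Highest subtoxic concentrations tested 10–100 μg/mL.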

[2] = tested on: Vesicular stomatitis virus; assay: Antiviral activity against VSV infected in HEL cells assessed as reduction of virus-induced cytopathic effect at 10 to 100 ug/ml
[3] = tested on: Vaccinia virus; assay: Antiviral activity against Vaccinia virus Lederle infected in HEL cells assessed as reduction of virus-induced cytopathic effect at 10 to 100 ug/ml; details: Orthopoxvirus vaccinia
[4] = tested on: Vesicular stomatitis virus; assay: Antiviral activity against VSV infected in human HeLa cells assessed as reduction of virus-induced cytopathic effect at 10 to 100 ug/ml
Procedure, shortened: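 Confluent HeLa cell cultures were inoculated with 100 CCID50 of VSV and allowed to adsorb for 1–2 h. Unbound virus was removed and cultures were incubated with varying compound concentrations. CPE was scored visually when complete in untreated infected controls. EC50 is the concentration reducing CPE by 50%.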

[5] = tested on: Coxsackievirus B4; assay: Antiviral activity against Coxsackievirus B4 infected in african green monkey Vero cells assessed as reduction of virus-induced cytopathic effect at 10 to 100 ug/ml; procedure, shortened: as §1
[6] = tested on: Coxsackievirus B4; assay: Antiviral activity against Coxsackievirus B4 infected in human HeLa cells assessed as reduction of virus-induced cytopathic effect at 10 to 100 ug/ml; procedure, shortened: as §1
[7] = tested on: Human betaherpesvirus 5; assay: Antiviral activity against HCMV AD169 infected in HEL cells assessed as reduction of virus plaque formation at 10 to 100 ug/ml
Procedure, shortened: (§2)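 HEL fibroblasts in 96-well plates infected with 100 PFU HCMV; 1–2 h adsorption, residual virus removed, incubation with varying compound concentrations. EC50 taken as concentration reducing viral plaque formation by 50%. Highest subtoxic concentrations 10–100 μg/mL.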

[8] = tested on: Felid alphaherpesvirus 1; assay: Antiviral activity against Feline herpesvirus infected in cat CRFK cells assessed as effect on cell viability at 10 to 100 ug/ml by MTS assay
Procedure, shortened: (§3)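 CRFK feline kidney cells, confluent in 96-well plates, infected with 100 CCID50; after 1–2 h adsorption, inoculum removed and cultures kept with varying compound concentrations until CPE complete in untreated virus controls. Cell viability read by colorimetric formazan-based MTS assay; EC50 = concentration reducing virus-induced cytopathicity by 50%. Top subtoxic concentrations 10–100 μg/mL.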

[9] = tested on: Feline coronavirus; assay: Antiviral activity against Feline coronavirus infected in cat CRFK cells assessed as effect on cell viability at 10 to 100 ug/ml by MTS assay; procedure, shortened: as §3
[10] = tested on: Respiratory syncytial virus; assay: Antiviral activity against RSV Long infected in human HeLa cells assessed as reduction of virus-induced cytopathic effect at 10 to 100 ug/ml; procedure, shortened: as §1
[11] = tested on: Human alphaherpesvirus 2; assay: Antiviral activity against HSV2 G infected in HEL cells assessed as reduction of virus-induced cytopathic effect at 10 to 100 ug/ml; details: strain G
[12] = tested on: Punta Toro virus; assay: Antiviral activity against Punta Toro virus infected in african green monkey Vero cells assessed as reduction of virus-induced cytopathic effect at 10 to 100 ug/ml; procedure, shortened: as §1
[13] = tested on: Human respirovirus 3; assay: Antiviral activity against Parainfluenza virus 3 infected in african green monkey Vero cells assessed as reduction of virus-induced cytopathic effect at 10 to 100 ug/ml; procedure, shortened: as §1
[14] = tested on: Human alphaherpesvirus 3; assay: Antiviral activity against thymidine kinase-deficient Varicella Zoster virus 07/1 infected in HEL cells assessed as reduction in viral plaque formation at 10 to 100 ug/ml
[15] = tested on: Mammalian orthoreovirus 1; assay: Antiviral activity against Reovirus 1 infected in african green monkey Vero cells assessed as reduction of virus-induced cytopathic effect at 10 to 100 ug/ml; procedure, shortened: as §1
[16] = tested on: Human alphaherpesvirus 3; assay: Antiviral activity against Varicella Zoster virus Oka infected in HEL cells assessed as reduction in viral plaque formation at 10 to 100 ug/ml
[17] = tested on: Human alphaherpesvirus 1; assay: Antiviral activity against acyclovir-resistant thymidine kinase-deficient HSV1 KOS infected in HEL cells assessed as reduction of virus-induced cytopathic effect at 10 to 100 ug/ml
[18] = tested on: Human betaherpesvirus 5; assay: Antiviral activity against HCMV Davis infected in HEL cells assessed as reduction of virus plaque formation at 10 to 100 ug/ml; procedure, shortened: as §2
[19] = tested on: Human alphaherpesvirus 1; assay: Antiviral activity against HSV1 KOS infected in HEL cells assessed as reduction of virus-induced cytopathic effect at 10 to 100 ug/ml

Measured: Activity

Cc1ccc(S(=O)(=O)N(CCOCP(=O)(O)O)Cn2cc(F)c(=O)[nH]c2=O)cc1
inactive: all assays above

Cc1ccc(S(=O)(=O)N(CCOCP(=O)(O)O)Cn2ccc(=O)[nH]c2=O)cc1
inactive: all assays above

Cc1ccc(S(=O)(=O)N(CCOCP(=O)(O)O)Cn2ccc(N)nc2=O)cc1
inactive: all assays above

Cc1ccc(S(=O)(=O)N(CCOCP(=O)(O)O)Cn2cc(C)c(=O)[nH]c2=O)cc1
inactive: all assays above
